Measured values pooled from the literature.
Each line is one published result; the experiments were not run side by side.
Target: Serine/threonine-protein kinase Sgk3 (SGK3, Homo sapiens, UniProt Q96BR1)
One construct used (Q96BR1 1-496): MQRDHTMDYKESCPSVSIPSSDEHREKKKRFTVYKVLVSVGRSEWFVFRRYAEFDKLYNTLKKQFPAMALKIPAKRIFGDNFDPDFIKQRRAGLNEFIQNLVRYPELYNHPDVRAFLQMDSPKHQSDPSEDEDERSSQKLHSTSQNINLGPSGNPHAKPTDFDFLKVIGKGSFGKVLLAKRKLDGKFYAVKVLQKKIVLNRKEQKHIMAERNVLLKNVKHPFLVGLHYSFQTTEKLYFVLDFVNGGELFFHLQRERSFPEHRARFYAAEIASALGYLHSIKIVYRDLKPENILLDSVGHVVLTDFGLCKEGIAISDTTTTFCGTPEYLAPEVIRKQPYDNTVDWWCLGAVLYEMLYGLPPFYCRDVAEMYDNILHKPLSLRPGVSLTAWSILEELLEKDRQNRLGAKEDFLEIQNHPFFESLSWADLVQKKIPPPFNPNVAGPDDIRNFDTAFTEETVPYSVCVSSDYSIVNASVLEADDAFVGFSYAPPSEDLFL

CCCS(=O)(=O)Nc1ccc(F)c(C(=O)c2c[nH]c3ncc(-c4ccc(Cl)cc4)cc23)c1F has an inhibition of less than 10% (enzyme activity; inhibitor; 1 µM).
The remaining activity of O=C(Nc1cnn(-c2csc(C(=O)NC3COC3)c2)c1)Nc1ccccc1Cl is reported as 93.8% (enzyme activity; inhibitor; 5 µM).
CS(=O)(=O)N1CCCC(NC(=O)[C@H](CCC2CCCCC2)NC(=O)c2ccc(CNC(=O)c3cnc4ccccn34)cc2)C1 (stereo partly drawn) has a remaining binding of 74% (cell-free assay; competition with immobilised ligand; 0.1 µM).
For O=C(Nc1cnn(-c2csc(C(=O)NC3COC3)c2)c1)Nc1c(F)cccc1Cl, the remaining activity was 95.3% (enzyme activity; inhibitor; 5 µM).
For Cn1nc(C(F)(F)F)cc1-c1cnc(N2CCc3cc(S(=O)(=O)Nc4c(F)cc(Cl)cc4F)cc(N4CCCC4=O)c32)nc1, the remaining binding was 78% (cell-free assay; competition with immobilised ligand; 1 µM).
The remaining signal of Nc1ncnc2occ(-c3ccc(NC(=O)Nc4cc(C(F)(F)F)ccc4F)cc3)c12 is reported as 6.6% (cell-free assay; inhibitor; 20 µM).
For CCCOc1ccc(OC)c(F)c1C(=O)c1ccc(C(=O)N[C@@H]2CNC[C@H]2NC(=O)c2ccc3[nH]ncc3c2)cc1, the remaining activity was 23% (enzyme activity; inhibitor; 10 µM).
For CCN(CC)c1ccc(C2=NNC(=O)CC2C)cc1[N+](=O)[O-] (stereo not drawn), the remaining activity was 114% (enzyme activity; inhibitor; 10 µM).
For Cc1c(NC(=O)c2cc(C(N)=O)nc3cc(F)ccc23)c(C(F)(F)F)nn1Cc1ccc(C#N)cc1, the remaining binding was 83% (cell-free assay; competition with immobilised ligand; 1 µM).
c1ccc(CNc2nc(N3CCOc4ccccc43)nc3c2CCCC3)cc1 gave an inhibition of -9% (target engagement in cells; inhibitor; chemoproteomics; 20 mM).
The remaining signal of N#CCCc1ccc2c(c1)-c1[nH]c3ccc([N+](=O)[O-])cc3c1CC(=O)N2 is reported as 99.2% (cell-free assay; 0.5 µM).
The remaining binding of CCS(=O)(=O)c1cc2cc(C[C@@](O)(CC(C)(C)c3ccc(F)cc3C(N)=O)C(F)(F)F)[nH]c2cn1 is reported as 79% (cell-free assay; competition with immobilised ligand; 1 µM).
For COc1cc2ncnc(Nc3ccc(Oc4ccccc4)c(C)c3C)c2cc1OC, the inhibition was -5% (enzyme activity; inhibitor; 1 µM).
CC/C(=N\NC(=O)NCc1cccc(O)c1)c1ccc(O)c(C)c1O has an inhibition of 83.9% (enzyme activity; inhibitor; 0.1 µM).
For O=C(Nc1cccnn1)N1CC(C/C=C/c2cncc(Oc3ccc(C(F)(F)F)cn3)n2)C1, the remaining binding was 87% (cell-free assay; competition with immobilised ligand; 1 µM).
The remaining activity of Cc1cnc(NC2CCOCC2)nc1-n1cnc(C(=O)NC(CN)c2cc(F)cc(Cl)c2)c1 (stereo not drawn) is reported as 92% (enzyme activity; inhibitor; radiometric; 1 µM).
The remaining signal of Oc1cccc(-c2nc(N3CCOCC3)c3oc4ncccc4c3n2)c1 is reported as 95.8% (cell-free assay; 0.5 µM).
The remaining activity of Cc1ccc(C(=O)Nc2ccc(CN3CCN(C)CC3)c(C(F)(F)F)c2)cc1C#Cc1cnc2cccnn12 is reported as 70% (enzyme activity; inhibitor; 23.5 nM).
CO[C@H]1CC[C@H](CNc2ccc(S(=O)(=O)NC(=O)c3ccc(N4CCN(CC5=C(c6ccc(Cl)cc6)CC(C)(C)CC5)CC4)cc3Oc3cnc4[nH]ccc4c3)cc2[N+](=O)[O-])CC1 gave a remaining binding of 99% (cell-free assay; competition with immobilised ligand; 1 µM).
With Cc1ccc(NC(=O)c2ccc(C)c(C(F)(F)F)c2)cc1C#Cc1nn(C2CCC(O)CC2)c2ncnc(N)c12 (stereo not drawn) the remaining signal was 98% (cell-free assay; 10 µM).
The inhibition of Cc1ccc(Nc2nccc(N(C)c3ccc4c(C)n(C)nc4c3)n2)cc1S(N)(=O)=O is reported as 10% (enzyme activity; inhibitor; 0.3 µM).
For O=C1Nc2ccc(Cl)cc2C1=Cc1cc(Cl)c(O)c(Cl)c1, the remaining signal was 98.6% (cell-free assay; 0.5 µM).
For CNC(=O)c1cc(Oc2ccc(NC(=O)Nc3ccc(Cl)c(C(F)(F)F)c3)cc2)ccn1, the inhibition was 11% (enzyme activity; inhibitor; 10 µM).
The remaining binding of O=C1CCc2cc(Nc3cc(OC4CCOCC4)c([N+](=O)[O-])cc3Cl)ccc2N1 is reported as 100% (cell-free assay; competition with immobilised ligand; 1 µM).
